Assay results published in ChEMBL document CHEMBL5712894, “Regulation of angiotensin II actions by enhancers and super-enhancers in vascular smooth muscle cells” (Nat Commun, 2017).
Active and inactive are the calls of the source. No cut-off for these calls is given here.

Key:
Rattus norvegicus [1] = organism: Rattus norvegicus; experiment: Downregulation of Foxp1 gene expression in rat aorta pretreated with compound at 500 nM followed by AngII addition measured by ChIP assay; type: functional, tissue-based
Rattus norvegicus [2] = organism: Rattus norvegicus; experiment: Downregulation of Fgf2 gene expression in rat aorta pretreated with compound at 500 nM followed by AngII addition measured by ChIP assay; type: functional, tissue-based
Rattus norvegicus [3] = organism: Rattus norvegicus; experiment: Downregulation of fst gene expression in rat aorta pretreated with compound at 500 nM followed by AngII addition measured by ChIP assay; type: functional, tissue-based
Rattus norvegicus [4] = organism: Rattus norvegicus; experiment: Downregulation of Tgif1 gene expression in rat aorta pretreated with compound at 500 nM followed by AngII addition measured by ChIP assay; type: functional, tissue-based
Rattus norvegicus [5] = organism: Rattus norvegicus; experiment: Downregulation of Spry2 gene expression in rat aorta pretreated with compound at 500 nM followed by AngII addition measured by ChIP assay; type: functional, tissue-based
Rattus norvegicus [6] = organism: Rattus norvegicus; experiment: Downregulation of ESM1 gene expression in rat aorta pretreated with compound at 500 nM followed by AngII addition measured by ChIP assay; type: functional, tissue-based
VSMC [7] = experiment: Downregulation of Foxp1 gene expression in human VSMC cells pretreated with compound at 250 to 500 nM followed by AngII addition measured by RT-qPCR analysis; type: functional, cell-based; conditions: dose 250-500 nM
VSMC [8] = experiment: Downregulation of Flt gene expression in human VSMC cells pretreated with compound at 250 to 500 nM followed by AngII addition measured by RT-qPCR analysis; type: functional, cell-based; conditions: dose 250-500 nM
VSMC [9] = experiment: Downregulation of Egr2 gene expression in human VSMC cells pretreated with compound at 250 to 500 nM followed by AngII addition measured by RT-qPCR analysis; type: functional, cell-based; conditions: dose 250-500 nM
VSMC [10] = experiment: Downregulation of Fgf2 gene expression in human VSMC cells pretreated with compound at 250 to 500 nM followed by AngII addition measured by RT-qPCR analysis; type: functional, cell-based; conditions: dose 250-500 nM
VSMC [11] = experiment: Downregulation of Fst gene expression in human VSMC cells pretreated with compound at 250 to 500 nM followed by AngII addition measured by RT-qPCR analysis; type: functional, cell-based; conditions: dose 250-500 nM
VSMC [12] = experiment: Downregulation of Tgif1 gene expression in human VSMC cells pretreated with compound at 250 to 500 nM followed by AngII addition measured by RT-qPCR analysis; type: functional, cell-based; conditions: dose 250-500 nM
VSMC [13] = experiment: Downregulation of Spry2 gene expression in human VSMC cells pretreated with compound at 250 to 500 nM followed by AngII addition measured by RT-qPCR analysis; type: functional, cell-based; conditions: dose 250-500 nM
VSMC [14] = experiment: Downregulation of ESM1 gene expression in human VSMC cells pretreated with compound at 250 to 500 nM followed by AngII addition measured by RT-qPCR analysis; type: functional, cell-based; conditions: dose 250-500 nM
[15] = Binding affinity of BRD2 (unknown origin) assessed as dissociation constant; parameters: species or system Homo sapiens
Mus musculus [16] = experiment: Antihypersensitivity in 1 ug/kg/min AngII infused C57BL/6 mouse assessed as reduction in systolic blood pressure at 50 mg/kg, ip for 4 weeks; type: functional, organism-based
How it was run: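 Male C57BL/6 mice infused with AngII via subcutaneous osmotic minipump (1.0 μg kg−1 min−1, 28 days); 50 mg kg−1 ip once daily starting 2 days post-implantation, vehicle DMSO. Systolic pressure by tail cuff during week 4. n = 7–8 mice/group, mean + SEM, one-way ANOVA with Tukey.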

Mus musculus [17] = experiment: Antihypersensitivity in 1 ug/kg/min AngII infused C57BL/6 mouse assessed as reduction in medial hypertrophy at 50 mg/kg, ip for 4 weeks by F4/80 staining analysis; type: functional, organism-based
How it was run: (§1)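 Male C57BL/6 mice with subcutaneous osmotic minipumps delivering AngII (1.0 μg kg−1 min−1, 28 days); from 2 days post-implantation, 50 mg kg−1 ip once daily (vehicle DMSO). Aortas formalin-fixed, paraffin 5 µm sections. H&E sections quantified for wall thickness; F4/80 IHC (DAB) quantified as reciprocal brown intensity excluding adventitia. Mean + SEM, one-way ANOVA with Tukey.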

Mus musculus [18] = experiment: Antihypersensitivity in 1 ug/kg/min AngII infused C57BL/6 mouse assessed as reduction in inflammation at 50 mg/kg, ip for 4 weeks by F4/80 staining analysis; type: functional, organism-based; how it was run: as §1

**Q.** Which results are given for `Cc1sc2c(c1C)C(c1ccc(Cl)cc1)=N[C@@H](CC(=O)OC(C)(C)C)c1nnc(C)n1-2`?
**A.** Activity (Rattus norvegicus [1]): Active; Activity (Rattus norvegicus [2]): Active; Activity (Rattus norvegicus [3]): Active; Activity (Rattus norvegicus [4]): Active; Activity (Rattus norvegicus [5]): Active; Activity (Rattus norvegicus [6]): Active; Activity (VSMC [7]): Active; Activity (VSMC [8]): Active; Activity (VSMC [9]): Active; Activity (VSMC [10]): Active; Activity (VSMC [11]): Active; Activity (VSMC [12]): Active; Activity (VSMC [13]): Active; Activity (VSMC [14]): Active; Kd [15]: ~128 nM; Activity (Mus musculus [16]): Active; Activity (Mus musculus [17]): Active; Activity (Mus musculus [18]): Active
